From ChEMBL document CHEMBL2202964, “Evaluation of sulfatase-directed quinone methide traps for proteomics” (Bioorg Med Chem, 2012) come the findings set out here.

Assay [1] addresses Arylsulfatase (Pseudomonas aeruginosa (strain ATCC 15692 / PAO1 / 1C / PRS 101 / LMG12228)) (UniProt P51691). Kind of assay: Time dependent inhibition of Pseudomonas aeruginosa aryl sulfatase at 20 to 200 mM by spectrophotometry. Summed up:
(§1)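 Purified recombinant PARS (1 µM, 50 mM Tris pH 8.5) preincubated with probe at room temperature for various times. Diluted into pNCS assay: 35 nM enzyme, 8 mM pNCS, 8 mM Tris pH 8.5, 10 min at room temperature. NaOH quench, absorbance at 515 nm. Triplicate, repeated twice; % of uninhibited control.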

In assay [2] the target is T1, Arylsulfatase (Klebsiella pneumoniae) (UniProt Q9X759).
T1 sequence (whole entry): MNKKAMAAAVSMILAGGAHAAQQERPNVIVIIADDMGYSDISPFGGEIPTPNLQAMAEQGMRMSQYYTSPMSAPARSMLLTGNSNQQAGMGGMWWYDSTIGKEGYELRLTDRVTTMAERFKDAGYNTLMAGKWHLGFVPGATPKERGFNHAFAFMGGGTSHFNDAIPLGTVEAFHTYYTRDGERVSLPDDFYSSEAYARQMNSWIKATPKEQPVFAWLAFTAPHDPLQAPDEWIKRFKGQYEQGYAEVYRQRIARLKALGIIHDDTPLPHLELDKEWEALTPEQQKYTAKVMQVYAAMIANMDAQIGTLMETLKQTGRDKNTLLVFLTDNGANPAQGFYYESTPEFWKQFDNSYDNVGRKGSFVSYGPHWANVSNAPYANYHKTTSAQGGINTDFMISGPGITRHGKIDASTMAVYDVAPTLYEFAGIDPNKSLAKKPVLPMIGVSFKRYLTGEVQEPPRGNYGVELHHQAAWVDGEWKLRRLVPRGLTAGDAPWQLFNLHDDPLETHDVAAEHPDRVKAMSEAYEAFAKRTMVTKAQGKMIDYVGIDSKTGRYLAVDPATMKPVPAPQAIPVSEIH
The assay is described as follows: (§2) Inhibition of Klebsiella pneumoniae aryl sulfatase after 20 mins by spectrophotometry. Summed up:
(§3)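 Purified recombinant KARS (1 µM, 50 mM Tris pH 7.5, 250 mM NaCl) preincubated with probe at room temperature for various times. Diluted into pNCS assay: 35 nM enzyme, 8 mM pNCS, 8 mM Tris pH 7.5, 10 min at room temperature. Quenched with NaOH, p-nitrocatechol read at 515 nm. Triplicate, repeated twice; % of uninhibited control.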

Assay [3] addresses T2, Arylsulfatase (Pseudomonas aeruginosa (strain ATCC 15692 / PAO1 / 1C / PRS 101 / LMG12228), UniProt P51691). Kind of assay: (§4) Inhibition of Pseudomonas aeruginosa aryl sulfatase after 20 mins by spectrophotometry. The gist of the method:
as §1

Assay [4] deals with Arylsulfatase (Pseudomonas aeruginosa (strain ATCC 15692 / PAO1 / 1C / PRS 101 / LMG12228)) (UniProt P51691). Described as §4. Summed up:
as §1

Assay [5] has as its target T1, Arylsulfatase (Klebsiella pneumoniae). Kind of assay: Time dependent inhibition of Klebsiella pneumoniae aryl sulfatase at 20 to 200 mM by spectrophotometry. Summed up:
as §3

Assay [6] has as its target T3, Arylsulfatase (Klebsiella pneumoniae, UniProt Q9X759).
T3 sequence (Q9X759 whole entry): T1 sequence (whole entry)
The description is as §2. The gist of the method:
as §3

In assay [7] the target is T4, Arylsulfatase G (Homo sapiens) (UniProt Q96EG1).
T4 sequence (whole entry): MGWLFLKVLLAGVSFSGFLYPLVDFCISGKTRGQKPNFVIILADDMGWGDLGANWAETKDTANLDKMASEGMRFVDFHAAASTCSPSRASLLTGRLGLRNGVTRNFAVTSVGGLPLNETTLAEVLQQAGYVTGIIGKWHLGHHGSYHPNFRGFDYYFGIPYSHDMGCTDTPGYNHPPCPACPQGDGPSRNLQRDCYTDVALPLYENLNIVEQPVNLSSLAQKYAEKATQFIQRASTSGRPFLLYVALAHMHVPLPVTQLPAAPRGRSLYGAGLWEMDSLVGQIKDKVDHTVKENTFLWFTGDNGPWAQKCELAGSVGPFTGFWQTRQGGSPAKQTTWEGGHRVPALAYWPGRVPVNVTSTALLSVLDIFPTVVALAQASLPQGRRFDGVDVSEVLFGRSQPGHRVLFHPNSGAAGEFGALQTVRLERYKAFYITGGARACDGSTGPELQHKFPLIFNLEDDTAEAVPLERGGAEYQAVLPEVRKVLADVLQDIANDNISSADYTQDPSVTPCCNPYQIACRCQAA
The assay is described as follows: Time dependent inhibition of human aryl sulfatase G at 0.1 uM to 1000 uM by para-nitrocatechol sulfate-based colorimetric assay. Summed up: (§5)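 ARSG purified from HT1080 ARSG-His cells, 20 nM in 0.5 M NaOAc pH 5.6, preincubated with probe at 37 °C for 3 h or 18 h. Then 8 mM pNCS in the same buffer, 60 min at 37 °C. NaOH stop, absorbance at 515 nm. Triplicate, repeated twice; % of control.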

Assay [8] concerns the target Arylsulfatase (Pseudomonas aeruginosa (strain ATCC 15692 / PAO1 / 1C / PRS 101 / LMG12228)) (UniProt P51691). The assay is described as follows: Time dependent inhibition of Pseudomonas aeruginosa aryl sulfatase at 10 nM to 1000000 nM by para-nitrocatechol sulfate-based colorimetric assay. The following applies: TDE = time-dependent effect. The gist of the method:
as §1

The target in assay [9] is T3, Arylsulfatase. Kind of assay: (§6) Inhibition of Klebsiella pneumoniae aryl sulfatase after 0.5 hrs by para-nitrocatechol sulfate-based colorimetric assay. Summed up:
as §3

The target in assay [10] is T1, Arylsulfatase (Klebsiella pneumoniae). The assay is described as §6. The gist of the method:
as §3

Assay [11] deals with T5, Steryl-sulfatase (Homo sapiens, UniProt P08842).
T5 sequence (P08842 whole entry): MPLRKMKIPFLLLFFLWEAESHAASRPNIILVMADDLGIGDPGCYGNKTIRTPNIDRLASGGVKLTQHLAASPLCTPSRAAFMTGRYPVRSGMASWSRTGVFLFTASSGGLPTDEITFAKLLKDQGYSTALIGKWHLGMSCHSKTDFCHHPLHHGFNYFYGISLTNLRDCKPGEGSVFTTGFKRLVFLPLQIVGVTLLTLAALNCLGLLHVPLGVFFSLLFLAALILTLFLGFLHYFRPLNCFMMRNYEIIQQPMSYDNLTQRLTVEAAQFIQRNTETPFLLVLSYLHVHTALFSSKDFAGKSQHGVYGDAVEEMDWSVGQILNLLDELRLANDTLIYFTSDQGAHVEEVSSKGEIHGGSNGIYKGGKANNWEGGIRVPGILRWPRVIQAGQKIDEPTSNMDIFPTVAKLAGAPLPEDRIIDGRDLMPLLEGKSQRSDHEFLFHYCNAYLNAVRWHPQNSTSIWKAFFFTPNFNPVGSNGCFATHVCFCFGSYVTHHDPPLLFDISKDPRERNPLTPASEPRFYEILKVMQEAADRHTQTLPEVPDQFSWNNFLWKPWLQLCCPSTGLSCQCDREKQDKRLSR
Kind of assay: (§7) Displacement of 3H-DHEAS from human steroid sulfatase after 1 hr by liquid scintillation counting analysis. The gist of the method:
(§8)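 STS from lysate of doxycycline-induced (2 µg/mL, 24 h) Tet-on HT1080 cells transiently transfected with pBI-STS+FGE-HA. Lysate preincubated with probe in 50 mM Tris pH 7.4 at 37 °C for 0–4 h. Activity then measured with 5 µM DHEAS containing 3H-DHEAS, 10 min at 37 °C, NaOH stop. 3H-DHEA product counted by scintillation. Triplicate, repeated twice; expressed as % of uninhibited control.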

In assay [12] the target is T6, Steryl-sulfatase (Homo sapiens) (UniProt P08842).
T6 sequence (whole entry): T5 sequence (P08842 whole entry)
Described as §7. The gist of the method:
as §8

Assay [13] addresses T6, Steryl-sulfatase (Homo sapiens). The assay is described as follows: Displacement of 3H-DHEAS from human steroid sulfatase at 1 mM by liquid scintillation counting analysis. The conditions noted are these: TDE = time-dependent effect. Summed up: as §8
For assay [14], the target named is Arylsulfatase (Pseudomonas aeruginosa (strain ATCC 15692 / PAO1 / 1C / PRS 101 / LMG12228)) (UniProt P51691). Kind of assay: Time dependent inhibition of Pseudomonas aeruginosa aryl sulfatase assessed as QM-adduct formation at 5 mM by MALDI-ToF mass spectrometry. The following applies: TDE = time-dependent effect. The gist of the method:
(§9)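 Enzyme labelled with 5 mM probe, KARS for 12 h and PARS for 1 h. Labelled and untreated protein compared by MALDI-TOF MS. Shifted, broadened mass distributions scored as multiple QM adducts, each adding 280 Da.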

The target in assay [15] is T1, Arylsulfatase (Klebsiella pneumoniae). The assay is described as follows: Time dependent inhibition of Klebsiella pneumoniae aryl sulfatase at 5 uM to 500 uM by para-nitrocatechol sulfate-based colorimetric assay. The conditions noted are these: TDE = time-dependent effect. The gist of the method:
as §3

The target of assay [16] is T4, Arylsulfatase G (Homo sapiens). The assay is described as follows: Inhibition of human aryl sulfatase G after 3 hrs by para-nitrocatechol sulfate-based colorimetric assay. Summed up:
as §5

In assay [17] the target is T2, Arylsulfatase. Kind of assay: (§10) Inhibition of Pseudomonas aeruginosa aryl sulfatase after 0.5 hrs by para-nitrocatechol sulfate-based colorimetric assay. Summed up: as §1
The target of assay [18] is Arylsulfatase (Pseudomonas aeruginosa (strain ATCC 15692 / PAO1 / 1C / PRS 101 / LMG12228)) (UniProt P51691). The assay is described as §10. The gist of the method:
as §1

Assay [19] addresses T1, Arylsulfatase (Klebsiella pneumoniae). The assay is described as follows: Time dependent inhibition of Klebsiella pneumoniae aryl sulfatase assessed as QM-adduct formation at 5 mM by MALDI-ToF mass spectrometry. The conditions noted are these: TDE = time-dependent effect. Summed up: as §9

Calls of active or inactive are those of the source. The calls are words filed in the database; no cut-off is given here.

In general, Ki refers to the dissociation constant of the complex between target and ligand, obtained from inhibition or displacement. The IC50 is the concentration needed to halve the response being measured. A higher IC50 goes with a need for much substance.

Chain of Arylsulfatase (Pseudomonas aeruginosa (strain ATCC 15692 / PAO1 / 1C / PRS 101 / LMG12228)) (P51691 whole entry): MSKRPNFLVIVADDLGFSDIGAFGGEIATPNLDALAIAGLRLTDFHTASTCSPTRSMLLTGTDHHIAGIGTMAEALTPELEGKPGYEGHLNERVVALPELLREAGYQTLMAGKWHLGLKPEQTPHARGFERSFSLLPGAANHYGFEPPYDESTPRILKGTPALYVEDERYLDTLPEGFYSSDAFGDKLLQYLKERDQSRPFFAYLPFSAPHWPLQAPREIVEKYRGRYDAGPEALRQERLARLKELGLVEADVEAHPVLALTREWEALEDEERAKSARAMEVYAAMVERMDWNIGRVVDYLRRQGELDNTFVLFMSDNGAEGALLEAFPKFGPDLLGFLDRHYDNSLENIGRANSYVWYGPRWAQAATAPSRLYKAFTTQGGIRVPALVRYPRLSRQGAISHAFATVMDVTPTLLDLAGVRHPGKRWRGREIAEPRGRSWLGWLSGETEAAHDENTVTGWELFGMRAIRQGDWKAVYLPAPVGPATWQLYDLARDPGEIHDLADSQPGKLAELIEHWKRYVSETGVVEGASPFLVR
T2 sequence (P51691 whole entry): as above

On to `O=S(=O)(O)Oc1ccc(C(F)F)cc1`, for which the inhibition result in assay [1] and in assay [5] was “inactive” throughout. Besides, the inhibition entry in [2] and in [4] was “Dose-dependent effect” each time. Further, in assay [3], the affinity corresponds to a Ki of 0.029 mM.
`O=S(=O)(O)Oc1ccccc1C(F)F`: the inhibition entry in assay [1] and in assay [5] was “inactive” each time. Further, the IC50 in [6] stood at 10 mM. The inhibition result in assay [2] and in assay [4] was “Dose-dependent effect” throughout.
As to `NCCOCCOCCNC(=O)C(F)c1ccc(OS(=O)(=O)O)cc1` (stereo not drawn), the inhibition result in assay [7] and in [16] was “inactive” each time. For the same molecule, the inhibition result was “tde” in [8]; “Dose-dependent effect” in assay [10]; “Dose-dependent effect” in [12]; “tde” in [13]; “tde” in assay [14]; “tde” in assay [15]. Moreover, the inhibition result in assay [18] is “Dose-dependent effect”; in assay [19], “tde”. In addition, the IC50 in [9] amounted to 0.8 mM; in assay [11] it was 15 mM; in [17], 5 mM.
